According to ChEMBL document CHEMBL5058577, “EUbOPEN Chemogenomics Library 2 (Multiplex)” (2022):

Test system: HEK-293T
Assay: Multiplex assay against HEK293T
Assay type: toxicity, cell-based
Details: human
Summary of the method: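 Cells stained live at seeding with Hoechst33342, BioTracker Green Microtubule Cytoskeleton Dye, MitoTracker Red and Annexin V Alexa Fluor 680 were imaged on a CQ1 microscope at 37°C and 5% CO2 after compound addition. Their classification by CellPathfinder machine-learning gating ran from Hoechst high-intensity objects versus normal cells, to healthy, pyknosed or fragmented nuclei among normal cells, to mitotic or apoptotic among pyknosed cells. Tubulin, mitochondrial-mass and membrane-permeability phenotypes are per cents of healthy-nucleus cells.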

[1] = 12 h, 1 µM, compound concentration 1 uM, replicate 1
[2] = 12 h, 1 µM, compound concentration 1 uM, replicate 2
[3] = 12 h, 10 µM, compound concentration 10 uM, replicate 1
[4] = 12 h, 10 µM, compound concentration 10 uM, replicate 2
[5] = 24 h, 1 µM, compound concentration 1 uM, replicate 1
[6] = 24 h, 1 µM, compound concentration 1 uM, replicate 2
[7] = 24 h, 10 µM, compound concentration 10 uM, replicate 1
[8] = 24 h, 10 µM, compound concentration 10 uM, replicate 2
[9] = 48 h, 1 µM, compound concentration 1 uM, replicate 1
[10] = 48 h, 1 µM, compound concentration 1 uM, replicate 2
[11] = 48 h, 10 µM, compound concentration 10 uM, replicate 1
[12] = 48 h, 10 µM, compound concentration 10 uM, replicate 2

CNC[C@H](O)c1ccc(O)c(O)c1 [EPINEPHRINE]
Population Apoptotic (%) [1]: 20%
Population Fragmented Nuclei (%) [1]: 6%
Population Healthy Nuclei (%) [1]: 81%
Population Hoechst High Intensity Objects (%) [1]: 7%
Population Membrane Permeable-Phenotype (%) [1]: 0%
Population Mitochondria Different-Phenotype (%) [1]: 31%
Population Mitotic Cells (%) [1]: 80%
Population Normal (%) [1]: 92%
Population Pyknosed Nuclei (%) [1]: 11%
Population Tubulin-Different-Phenotype (%) [1]: 26%
Population Apoptotic (%) [2]: 56%
Population Hoechst High Intensity Objects (%) [2]: 6%
Population Mitochondria Different-Phenotype (%) [2]: 65%
Population Mitotic Cells (%) [2]: 43%
Population Normal (%) [2]: 93%
Population Tubulin-Different-Phenotype (%) [2]: 27%
Population Apoptotic (%) [3]: 55%
Population Fragmented Nuclei (%) [3]: 12%
Population Healthy Nuclei (%) [3]: 75%
Population Hoechst High Intensity Objects (%) [3]: 9%
Population Membrane Permeable-Phenotype (%) [3]: 1%
Population Mitochondria Different-Phenotype (%) [3]: 65%
Population Mitotic Cells (%) [3]: 44%
Population Normal (%) [3]: 90%
Population Pyknosed Nuclei (%) [3]: 11%
Population Tubulin-Different-Phenotype (%) [3]: 39%
Population Apoptotic (%) [4]: 56%
Population Fragmented Nuclei (%) [4]: 11%
Population Healthy Nuclei (%) [4]: 61%
Population Hoechst High Intensity Objects (%) [4]: 40%
Population Membrane Permeable-Phenotype (%) [4]: 0%
Population Mitochondria Different-Phenotype (%) [4]: 62%
Population Mitotic Cells (%) [4]: 43%
Population Normal (%) [4]: 59%
Population Pyknosed Nuclei (%) [4]: 26%
Population Tubulin-Different-Phenotype (%) [4]: 25%
Population Apoptotic (%) [5]: 19%
Population Fragmented Nuclei (%) [5]: 9%
Population Healthy Nuclei (%) [5]: 80%
Population Hoechst High Intensity Objects (%) [5]: 5%
Population Membrane Permeable-Phenotype (%) [5]: 0%
Population Mitochondria Different-Phenotype (%) [5]: 25%
Population Mitotic Cells (%) [5]: 80%
Population Normal (%) [5]: 94%
Population Pyknosed Nuclei (%) [5]: 9%
Population Tubulin-Different-Phenotype (%) [5]: 21%
Population Apoptotic (%) [6]: 36%
Population Hoechst High Intensity Objects (%) [6]: 7%
Population Membrane Permeable-Phenotype (%) [6]: 1%
Population Mitochondria Different-Phenotype (%) [6]: 41%
Population Mitotic Cells (%) [6]: 63%
Population Normal (%) [6]: 92%
Population Pyknosed Nuclei (%) [6]: 10%
Population Tubulin-Different-Phenotype (%) [6]: 18%
Population Apoptotic (%) [7]: 50%
Population Fragmented Nuclei (%) [7]: 13%
Population Healthy Nuclei (%) [7]: 75%
Population Hoechst High Intensity Objects (%) [7]: 8%
Population Membrane Permeable-Phenotype (%) [7]: 0%
Population Mitochondria Different-Phenotype (%) [7]: 50%
Population Mitotic Cells (%) [7]: 50%
Population Normal (%) [7]: 91%
Population Pyknosed Nuclei (%) [7]: 11%
Population Tubulin-Different-Phenotype (%) [7]: 36%
Population Apoptotic (%) [8]: 80%
Population Fragmented Nuclei (%) [8]: 11%
Population Healthy Nuclei (%) [8]: 71%
Population Hoechst High Intensity Objects (%) [8]: 39%
Population Mitochondria Different-Phenotype (%) [8]: 43%
Population Mitotic Cells (%) [8]: 19%
Population Normal (%) [8]: 60%
Population Pyknosed Nuclei (%) [8]: 17%
Population Tubulin-Different-Phenotype (%) [8]: 25%
Population Apoptotic (%) [9]: 16%
Population Fragmented Nuclei (%) [9]: 11%
Population Healthy Nuclei (%) [9]: 81%
Population Hoechst High Intensity Objects (%) [9]: 3%
Population Membrane Permeable-Phenotype (%) [9]: 1%
Population Mitochondria Different-Phenotype (%) [9]: 13%
Population Mitotic Cells (%) [9]: 83%
Population Normal (%) [9]: 96%
Population Pyknosed Nuclei (%) [9]: 7%
Population Tubulin-Different-Phenotype (%) [9]: 9%
Population Apoptotic (%) [10]: 35%
Population Fragmented Nuclei (%) [10]: 12%
Population Healthy Nuclei (%) [10]: 78%
Population Mitochondria Different-Phenotype (%) [10]: 24%
Population Mitotic Cells (%) [10]: 64%
Population Pyknosed Nuclei (%) [10]: 8%
Population Tubulin-Different-Phenotype (%) [10]: 15%
Population Apoptotic (%) [11]: 33%
Population Fragmented Nuclei (%) [11]: 21%
Population Healthy Nuclei (%) [11]: 72%
Population Hoechst High Intensity Objects (%) [11]: 3%
Population Membrane Permeable-Phenotype (%) [11]: 0%
Population Mitochondria Different-Phenotype (%) [11]: 25%
Population Mitotic Cells (%) [11]: 66%
Population Normal (%) [11]: 96%
Population Pyknosed Nuclei (%) [11]: 5%
Population Tubulin-Different-Phenotype (%) [11]: 11%
Population Apoptotic (%) [12]: 69%
Population Fragmented Nuclei (%) [12]: 17%
Population Healthy Nuclei (%) [12]: 67%
Population Hoechst High Intensity Objects (%) [12]: 21%
Population Mitochondria Different-Phenotype (%) [12]: 34%
Population Mitotic Cells (%) [12]: 30%
Population Normal (%) [12]: 78%
Population Pyknosed Nuclei (%) [12]: 14%
Population Tubulin-Different-Phenotype (%) [12]: 13%
